# Screening data from PubChem.
# Shown is part of a subset that was picked to be rich in hits.
# H69AR inhibit – blocks growth of human H69AR lung tumor cells; H69AR lung tumor viability, ATP luminescence, 72 h; active compounds read low; viability, % at 10 µM; 85,000 compounds, 6% hits;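 active means viability at or below 40%; inactive means viability above 40%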;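 further: multidrug resistant small cell line overexpressing MRP-1 efflux transporter; 100% = mean luminescence of untreated control wells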
# PTEN del growth – suppresses growth of cells with PTEN deletion; HCT116 PTEN-null viability, CellTiter-Glo, 60 h; active compounds read low; viability, % at 10 µM; 140,000 compounds, 1.2% hits;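 active means viability at or below a set limit, 4 SD under the median of all tested compounds, cut at about 3.7% in these data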;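 further: PTEN knockout HCT116 line with beta catenin targeted HCT116 as companion control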
# HUVEC prolif 384 – blocks proliferation of human endothelial cells | viability, % at 10 µM (by protocol) | AID 648 | HUVEC proliferation, CellTiter-Glo luminescence, 72 h; active compounds read low | 86,000 compounds, 1.1% hits;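 active means viability at or below 30%; inactive means viability above 30%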;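 further: 100% = median luminescence of DMSO-only cell control wells on each plate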
# bCat KO growth – beta-catenin-lacking colon tumor cell growth suppression. HCT116 beta-catenin knockout viability, CellTiter-Glo, 60 h; active compounds read low. viability, % at 10 µM. 140,000 compounds, 1.5% hits;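 active means viability at or under a set limit, the compound median less 4 SD, cut at about 6% in these data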;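 further: 0% = Hyamine 1622 control at 20 µM and 100% = untreated cell control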
# Lung fibro prol – blocks proliferation of human lung fibroblasts | LL 47 human lung fibroblast viability, ATP luminescence; active compounds read low | viability, % at 10 µM | 85,000 compounds, 1.1% hits | AID 719;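 active means viability at or below 50% in the single dose screen; inactive means viability above 50%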;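 further: compound exposure lasted 72 h before the ATP readout; 100% = median luminescence of untreated cell-only wells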
#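 Test system: LL 47 human lung fibroblasts / Incubation: 72 h compound exposure at 37 °C after overnight plating / Technique: luminescent ATP detection, CellTiter-Glo / Compound dosing: 0.1% DMSO in all compound wells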
# Numbers without * were called inactive; . = no result given.
SMILES,H69AR inhibit,PTEN del growth,HUVEC prolif 384,bCat KO growth,Lung fibro prol
COc1ccccc1-c1cc(C(F)(F)F)nc(S(=O)(=O)CCCC(=O)N2CCOCC2)n1,0.3*,1.1*,44.6,1.3*,3.2*
Cc1ccc(C(=O)NCCSc2c(C)[nH]c3ccccc23)cc1[N+](=O)[O-],.,49.4,.,44.2,.
O=C(Nc1ccc2snnc2c1)N1CCN(c2ccccc2)CC1,79.8,81.5,112.8,73.5,99.3
CCOC(=O)N1CCN(c2ncnc3c2cnn3-c2ccc(Cl)cc2)CC1,69.0,97.7,101.2,93.7,101.3
O=C(CN(c1cccc(C(F)(F)F)c1)S(=O)(=O)c1ccc(Cl)c([N+](=O)[O-])c1)NCc1ccccc1,.,46.7,.,39.7,.
Oc1oc(-c2ccccc2)nc1C=Nc1cccc2ccccc12,20.4*,90.5,66.8,91.5,93.6
COc1ccc(NC(=O)Nc2c(C)n(C)n(-c3ccccc3)c2=O)cc1,101.7,99.7,89.5,97.6,93.2
O=C(CSc1nnc(Cc2cccs2)n1-c1ccccc1)NCc1ccc2c(c1)OCO2,97.1,95.8,103.4,90.2,.
Cc1cccc(C)c1NS(=O)(=O)c1ccc2c(c1)C(=O)c1ccccc1C2=O,.,87.2,.,83.2,.
O=c1cc(CN2CCN(c3ccccc3)CC2)c2cc(O)c(-c3ccccc3)cc2o1,5.0*,83.9,34.6,86.8,48.3*
CCOc1ccc(C2/C(=C(\O)c3c(C)[nH]c(C(=O)OC)c3C)C(=O)C(=O)N2CCN(C)C)cc1 (stereo not drawn),92.2,0.7*,104.6,0.7*,89.8
Cc1nonc1NC(=O)CSc1nc(C2CCCCC2)nc2ccccc12,14.7*,49.6,94.4,44.8,68.1
Oc1c(C(c2cccs2)N2CCN(c3cccc(Cl)c3)CC2)sc2ncnn12 (stereo not drawn),84.2,74.9,104.4,81.7,94.9
CCCC1(CCC)NC(=O)N(CC(=O)Nc2ccccc2OC)C1=O,122.5,97.7,96.1,102.1,14.9*
CC(=O)/C(CN1CCCCC1)=N\O,101.9,94.9,93.2,117.0,98.3
COc1cc2c(cc1NC(=O)c1cc(-c3ccccn3)nc3ccccc13)oc1ccccc12,.,4.8,.,6.1*,.
COc1cc(-c2ncc3ccccn23)cc(OC)c1OC,.,90.3,.,83.8,.
Cc1cc(NCCN2CCOCC2)n2nc(C)c(-c3ccc(Cl)cc3)c2n1,12.0*,28.0,47.6,37.1,74.1
COC(=O)c1ccc2c(=O)n(Cc3ccc4c(c3)OCO4)c(SCC(=O)N3CCCC3)nc2c1,2.5*,.,88.4,.,118.9
CC1(C)CC(=O)CC(C2(O)C(=O)N(Cc3ccccc3)c3ccccc32)O1 (stereo not drawn),28.5*,9.9,94.5,11.1,102.6
CCCCCCc1cc2cc(-c3nnc(-c4cc(OC)c(OC)c(OC)c4)o3)c(=O)oc2cc1O,2.3*,9.0,75.9,10.8,62.1
Cn1c(N)c(S(=O)(=O)c2ccc(Br)cc2)c2nc3ccccc3nc21,12.7*,84.1,62.8,77.4,96.8
Cc1cccc2[nH]c(-c3ccc(NC(=O)c4ccco4)cc3)nc12,34.6*,91.8,93.9,88.5,109.2
Cc1ccc(C(c2nnnn2C2CCCC2)N2CCN(c3nc4ccccc4s3)CC2)cc1 (stereo not drawn),54.3,.,98.4,.,83.9
O=c1c2ccccc2nnn1CSc1nnc(COc2ccc(Cl)cc2)n1Cc1ccco1,70.7,64.5,75.7,91.0,85.7
SMILES,H69AR inhibit,PTEN del growth,HUVEC prolif 384,bCat KO growth,Lung fibro prol
CCCC(=O)NCCc1cc2ccc(C)c(C)c2[nH]c1=O,95.4,96.6,97.5,97.7,105.5
[O-][n+]1onc2c1CCc1nnccc1-2,63.3,80.3,105.3,65.2,101.2
CCOC(=O)N1CCC(NC(=O)c2ccc(CS(=O)(=O)c3c(Cl)cccc3Cl)o2)CC1,87.6,92.5,97.1,86.9,95.1
Cc1cc(NC(=O)c2ccc3c(c2)C(=O)N(C)C3=O)no1,91.1,108.4,94.2,102.9,103.5
CC(=O)NC(c1ccco1)c1ccc2cccnc2c1O (stereo not drawn),43.0,5.6,4.6*,5.1*,2.2*
N#CC1=C(SCC(=O)c2ccc(Cl)cc2)NC2=C(C(=O)CCC2)C1c1ccco1 (stereo not drawn),13.2*,16.1,51.7,18.1,54.4
CCCCNC(=O)CSc1nc2ccccc2c(=O)n1CC1COc2ccccc2O1 (stereo not drawn),27.2*,70.0,86.3,66.8,100.4
COc1ccc(S(=O)(=O)Oc2ccc3c(c2)O/C(=C\c2cccnc2)C3=O)cc1,17.4*,21.5,93.0,29.2,93.6
CCCCNC(=O)c1ccc2c(c1)ncn2C1CCCC1,32.7*,91.0,91.5,93.4,107.5
